Tests used:
HL-60 cells [1] = assay: Mitochondrial transmembrane potential; type: cell-based, human; conditions: HL-60, rhodamine 123, 24 h, p < 0.05; DOX 2 µM, OXA 2.5 µM
Procedure, shortened: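 HL-60 cells were grown in RPMI-1640 with 10% FBS, 2 mM L-glutamine and 50 µg/mL gentamycin at 37 °C, 5% CO2. After treatment, cells were loaded with rhodamine 123 (5 µg/mL) for 15 min at 37 °C in the dark and washed in saline.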

HL-60 cells [2] = assay: Morphological analysis; type: cell-based, human; conditions: 24 and 48 h, DOX 2 µM, OXA 2.5 µM
Procedure, shortened: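 HL-60 cells were treated for 24 and 48 h, then stained with May-Grunwald-Giemsa and examined by light microscopy. In parallel, forward and side light scatter were quantified by flow cytometry, recording 10^4 events per sample with debris excluded. Vehicle was the negative control, with doxorubicin and oxaliplatin as positive controls.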

[3] = Time-dependent 31P{1H} NMR stability in DMSO solution; type: physicochemical
[4] = system: HCT116 (human colon carcinoma); assay: Alamar blue cytotoxicity assay, HCT116; type: cell-based
ROS in HL-60 cells = assay: Intracellular reactive oxygen species levels; type: cell-based, human; conditions: HL-60, DCFH-DA, 1 h
Procedure, shortened: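 Intracellular ROS in HL-60 cells was measured with 2′,7′-dichlorofluorescin diacetate after 1 and 3 h exposure to test compound. Fluorescence was read by flow cytometry, recording 10^4 events per sample with cellular debris omitted. Vehicle served as negative control; results are mean ± S.E.M., compared by ANOVA and Student–Newman–Keuls test.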

[5] = system: HSC-3 (human oral squamous cell carcinoma); assay: Alamar blue cytotoxicity assay, HSC-3; type: cell-based
[6] = system: SCC-9 (human oral squamous cell carcinoma); assay: Alamar blue cytotoxicity assay, SCC-9; type: cell-based
B16-F10 (mouse melanoma) = assay: Alamar blue cytotoxicity assay, B16-F10; type: cell-based
calf thymus DNA (ctDNA) = assay: DNA intercalation assay; type: binding; conditions: cell-free, 15 µg/mL ctDNA, 1.5 µM ethidium bromide; complex 5, 10 and 20 µM; doxorubicin 10 µM
Procedure, shortened: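 Ethidium bromide displacement from calf thymus DNA in saline: 15 µg/mL ctDNA, 1.5 µM ethidium bromide, test compound at 5, 10 and 20 µM. Vehicle (0.1% DMSO) was the negative control and doxorubicin (10 µM) the positive control. Fluorescence was read at excitation 320 nm and emission 600 nm. Lower fluorescence was taken as intercalation.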

[7] = system: K-562 (human chronic myelogenous leukemia); assay: Alamar blue cytotoxicity assay, K-562; type: cell-based
HL-60 cells [8] = type: cell-based, human; conditions: HL-60, 24 and 48 h, p < 0.05; DOX 2 µM, OXA 2.5 µM
[9] = system: MCF-7 (human breast carcinoma); assay: Alamar blue cytotoxicity assay, MCF-7; type: cell-based
[10] = system: HepG2 (human hepatocellular carcinoma); assay: Alamar blue cytotoxicity assay, HepG2; type: cell-based
[11] = system: HL-60 (human promyelocytic leukemia); assay: Alamar blue cytotoxicity assay, HL-60; type: cell-based
[12] = system: PBMC (human peripheral blood mononuclear cells); assay: Alamar blue cytotoxicity assay, PBMC; type: cell-based; conditions: read-out: IC50 in µM; PBMC non-cancer cells, alamar blue, 72 h
HL-60 cells [13] = assay: Internucleosomal DNA fragmentation and cell cycle distribution; type: cell-based, human
Procedure, shortened: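 After 24 or 48 h treatment, HL-60 cells were permeabilized and stained with propidium iodide, and DNA content was measured by flow cytometry. 10^4 events were recorded per sample with debris excluded. Sub-G0/G1 was taken as internucleosomal DNA fragmentation, alongside G0/G1, S and G2/M fractions. Doxorubicin and oxaliplatin were positive controls; ANOVA with Student–Newman–Keuls test.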

[14] = HL-60, 1 µM, 24 h of incubation
[15] = HL-60, 1 µM, 48 h of incubation
[16] = HL-60, 2 µM, 24 h of incubation
[17] = HL-60, 2 µM, 48 h of incubation
[18] = HL-60, 4 µM, 24 h of incubation
[19] = HL-60, 4 µM, 48 h of incubation

cis-[PtCl(PIP-OH)(PPh3)2]PF6 [CPP]
mitochondrial transmembrane potential (HL-60 cells [1]): induced loss of the mitochondrial transmembrane potential | cell morphology (HL-60 cells [2]; HL-60, May-Grunwald-Giemsa): reduction in the cell volume, chromatin condensation and fragmentation of the nuclei | forward light scatter (FSC) (HL-60 cells [2]; HL-60, flow cytometry): decrease in FSC | side scatter (SCC) (HL-60 cells [2]; HL-60, flow cytometry): transient increase in SCC | stability in solution (31P{1H} NMR) ([3]; after 1 h of incubation): significant dissociation of PIP-OH ligand from the metal complex | stability in solution (31P{1H} NMR) ([3]; after 48 h): most the PIP-OH was dissociated from the metal complex | more potent than PIP-OH ([4]; HCT116, ratio of IC50): 2.4 fold | more potent than piplartine ([4]; HCT116, ratio of IC50): 1.1 fold | IC50 ([4]; read-out: IC50 in µM, HCT116, alamar blue, 72 h): 4.8 µM | ROS levels (ROS in HL-60 cells): caused increasing in the ROS levels | more potent than PIP-OH ([5]; HSC-3, ratio of IC50): 1.7 fold | more potent than piplartine ([5]; HSC-3, ratio of IC50): 14.1 fold | IC50 ([5]; read-out: IC50 in µM, HSC-3, alamar blue, 72 h): 1 µM | more potent than PIP-OH ([6]; SCC-9, ratio of IC50): 3.8 fold | more potent than piplartine ([6]; SCC-9, ratio of IC50): 2.7 fold | IC50 ([6]; read-out: IC50 in µM, SCC-9, alamar blue, 72 h): 6.2 µM | more potent than PIP-OH (B16-F10 (mouse melanoma); B16-F10, ratio of IC50): 56.9 fold | more potent than piplartine (B16-F10 (mouse melanoma); B16-F10, ratio of IC50): 9.6 fold | IC50 (B16-F10 (mouse melanoma); read-out: IC50 in µM, B16-F10, alamar blue, 72 h): 1.1 µM | ethidium bromide fluorescence (displacement from ctDNA) (calf thymus DNA (ctDNA)): did not reduce the ethidium bromide fluorescence | more potent than PIP-OH ([7]; K-562, ratio of IC50): 21.1 fold | more potent than piplartine ([7]; K-562, ratio of IC50): 16.9 fold | IC50 ([7]; read-out: IC50 in µM, K-562, alamar blue, 72 h): 1.1 µM | apoptotic cells (annexin V-FITC/PI) (HL-60 cells [8]): increasing in apoptotic cells with more pronounced effect after 48 h | more potent than PIP-OH ([9]; MCF-7, ratio of IC50): 3.6 fold | more potent than piplartine ([9]; MCF-7, ratio of IC50): 1.5 fold | IC50 ([9]; read-out: IC50 in µM, MCF-7, alamar blue, 72 h): 6.8 µM | more potent than piplartine ([10]; HepG2, ratio of IC50): 1.4 fold | IC50 ([10]; read-out: IC50 in µM, HepG2, alamar blue, 72 h): 4.4 µM | more potent than PIP-OH ([11]; HL-60, ratio of IC50): 4.5 fold | more potent than piplartine ([11]; HL-60, ratio of IC50): 7.4 fold | IC50 ([11]; read-out: IC50 in µM, HL-60, alamar blue, 72 h): 1.9 µM | IC50 [12]: 10.3 µM | DNA content (%) G0/G1 (HL-60 cells [13]; [14]): 32.0 ± 5.4 % | DNA content (%) G2/M (HL-60 cells [13]; [14]): 13.2 ± 2.9% | DNA content (%) S (HL-60 cells [13]; [14]): 10.5 ± 1.8% | DNA content (%) Sub-G0/G1 (HL-60 cells [13]; [14]): 25.0 ± 1.6 % | DNA content (%) G0/G1 (HL-60 cells [13]; [15]): 49.7 ± 2.2% | DNA content (%) G2/M (HL-60 cells [13]; [15]): 14.5 ± 0.9% | DNA content (%) S (HL-60 cells [13]; [15]): 12.3 ± 1.6% | DNA content (%) Sub-G0/G1 (HL-60 cells [13]; [15]): 19.8 ± 1.4 % | DNA content (%) G0/G1 (HL-60 cells [13]; [16]): 34.3 ± 2.9 % | DNA content (%) G2/M (HL-60 cells [13]; [16]): 15.0 ± 2.5% | DNA content (%) S (HL-60 cells [13]; [16]): 10.3 ± 1.1% | DNA content (%) Sub-G0/G1 (HL-60 cells [13]; [16]): 29.2 ± 0.9 % | DNA content (%) G0/G1 (HL-60 cells [13]; [17]): 48.5 ± 3.1% | DNA content (%) G2/M (HL-60 cells [13]; [17]): 14.1 ± 1.5% | DNA content (%) S (HL-60 cells [13]; [17]): 14.3 ± 0.8% | DNA content (%) Sub-G0/G1 (HL-60 cells [13]; [17]): 25.8 ± 3.8 % | DNA content (%) G0/G1 (HL-60 cells [13]; [18]): 26.7 ± 4.6 % | DNA content (%) G2/M (HL-60 cells [13]; [18]): 15.3 ± 2.6% | DNA content (%) S (HL-60 cells [13]; [18]): 10.1 ± 1.4% | DNA content (%) Sub-G0/G1 (HL-60 cells [13]; [18]): 26.2 ± 4.1 % | DNA content (%) G0/G1 (HL-60 cells [13]; [19]): 41.9 ± 8.6% | DNA content (%) G2/M (HL-60 cells [13]; [19]): 12.8 ± 2.8% | DNA content (%) S (HL-60 cells [13]; [19]): 8.0 ± 2.0 % | DNA content (%) Sub-G0/G1 (HL-60 cells [13]; [19]): 27.3 ± 7.0 %
